Test results published in ChEMBL document CHEMBL4715736, “Identification of anticancer agents based on the thieno[2,3-b]pyridine and 1H-pyrazole molecular scaffolds” (2016).

Experiments:
Format in all cases: functional
IGROV-1 [1] = test: Growth inhibition of human IGROV-1 cells assessed as cell growth at 100 uM incubated for 48 hrs by sulforhodamine B assay relative to control; details: read-out: Activity
SF-268 [2] = test: Growth inhibition of human SF-268 cells incubated for 48 hrs by sulforhodamine B assay
Outline: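 NCI DTP 60-line human tumour panel. Dose-response curves were run only for ligands active in the initial 10 µM screen. GI50 (concentration giving 50% of maximal inhibition of proliferation) and TGI (concentration giving total growth inhibition) were derived from these curves.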

HCT-116 [3] = test: Growth inhibition of human HCT-116 cells assessed as cell growth at 100 uM incubated for 48 hrs by sulforhodamine B assay relative to control; details: read-out: Activity
SK-MEL-2 [4] = test: Growth inhibition of human SK-MEL-2 cells assessed as cell growth at 100 uM incubated for 48 hrs by sulforhodamine B assay relative to control; details: read-out: Activity
SN12C = test: Growth inhibition of human SN12C cells assessed as cell growth at 100 uM incubated for 48 hrs by sulforhodamine B assay relative to control; details: read-out: Activity
SK-MEL-5 [5] = test: Growth inhibition of human SK-MEL-5 cells assessed as cell growth at 100 uM incubated for 48 hrs by sulforhodamine B assay relative to control; details: read-out: Activity
OVCAR-5 [6] = test: Growth inhibition of human OVCAR-5 cells assessed as cell growth at 100 uM incubated for 48 hrs by sulforhodamine B assay relative to control; details: read-out: Activity
HCT-15 = test: Growth inhibition of human HCT-15 cells assessed as cell growth at 100 uM incubated for 48 hrs by sulforhodamine B assay relative to control; details: read-out: Activity
Hs-578T = test: Growth inhibition of human Hs-578T cells assessed as cell growth at 0.01 uM incubated for 48 hrs by sulforhodamine B assay relative to control; details: read-out: Activity
SK-MEL-2 [7] = test: Growth inhibition of human SK-MEL-2 cells assessed as cell growth at 1 uM incubated for 48 hrs by sulforhodamine B assay relative to control; details: read-out: Activity
SK-MEL-5 [8] = test: Growth inhibition of human SK-MEL-5 cells assessed as cell growth at 0.1 uM incubated for 48 hrs by sulforhodamine B assay relative to control; details: read-out: Activity
SK-MEL-28 = test: Growth inhibition of human SK-MEL-28 cells assessed as cell growth at 1 uM incubated for 48 hrs by sulforhodamine B assay relative to control; details: read-out: Activity
PC-3 = test: Growth inhibition of human PC-3 cells assessed as cell growth at 100 uM incubated for 48 hrs by sulforhodamine B assay relative to control; details: read-out: Activity
HCT-116 [9] = test: Growth inhibition of human HCT-116 cells assessed as cell growth at 0.01 uM incubated for 48 hrs by sulforhodamine B assay relative to control; details: read-out: Activity
HCT-116 [10] = test: Growth inhibition of human HCT-116 cells assessed as cell growth at 0.1 uM incubated for 48 hrs by sulforhodamine B assay relative to control; details: read-out: Activity
SK-OV-3 = test: Growth inhibition of human SK-OV-3 cells assessed as cell growth at 100 uM incubated for 48 hrs by sulforhodamine B assay relative to control; details: read-out: Activity
Malme-3M = test: Growth inhibition of human Malme-3M cells assessed as cell growth at 0.1 uM incubated for 48 hrs by sulforhodamine B assay relative to control; details: read-out: Activity
HCC 2998 = test: Growth inhibition of human HCC 2998 cells assessed as cell growth at 1 uM incubated for 48 hrs by sulforhodamine B assay relative to control; details: read-out: Activity
Outline: (§1)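 NCI Developmental Therapeutics Program NCI60 panel. Compounds that were active in the 10 µM one-dose screen went on to dose–response testing. Growth at each concentration is expressed relative to untreated control (100%). GI50 (concentration giving 50% of maximal inhibition of proliferation) and TGI (concentration giving total growth inhibition) were derived from the curves.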

LOX IMVI = test: Growth inhibition of human LOX IMVI cells incubated for 48 hrs by sulforhodamine B assay
Outline: (§2)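 NCI60 panel at the NCI Developmental Therapeutics Program. Only compounds active in the 10 µM screen went to dose-response testing. GI50, the concentration giving 50% of maximal inhibition of proliferation, and TGI, the concentration giving total growth inhibition, were derived from the dose-response curves.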

RXF 393 = test: Growth inhibition of human RXF 393 cells assessed as cell growth at 100 uM incubated for 48 hrs by sulforhodamine B assay relative to control; details: read-out: Activity
HOP-62 [11] = test: Growth inhibition of human HOP-62 cells assessed as cell growth at 0.01 uM incubated for 48 hrs by sulforhodamine B assay relative to control; details: read-out: Activity
SK-MEL-5 [12] = test: Growth inhibition of human SK-MEL-5 cells assessed as cell growth at 1 uM incubated for 48 hrs by sulforhodamine B assay relative to control; details: read-out: Activity
IGROV-1 [13] = test: Growth inhibition of human IGROV-1 cells incubated for 48 hrs by sulforhodamine B assay; outline: as §2
SF-268 [14] = test: Growth inhibition of human SF-268 cells assessed as cell growth at 0.1 uM incubated for 48 hrs by sulforhodamine B assay relative to control; details: read-out: Activity
T47D = test: Growth inhibition of human T47D cells assessed as cell growth at 100 uM incubated for 48 hrs by sulforhodamine B assay relative to control; details: read-out: Activity
HOP-92 = test: Growth inhibition of human HOP-92 cells assessed as cell growth at 0.1 uM incubated for 48 hrs by sulforhodamine B assay relative to control; details: read-out: Activity
OVCAR-3 = test: Growth inhibition of human OVCAR-3 cells assessed as cell growth at 0.01 uM incubated for 48 hrs by sulforhodamine B assay relative to control; details: read-out: Activity
786-0 = test: Growth inhibition of human 786-0 cells assessed as cell growth at 0.1 uM incubated for 48 hrs by sulforhodamine B assay relative to control; details: read-out: Activity; outline: as §1
OVCAR-5 [15] = test: Growth inhibition of human OVCAR-5 cells assessed as cell growth at 1 uM incubated for 48 hrs by sulforhodamine B assay relative to control; details: read-out: Activity
OVCAR-4 = test: Growth inhibition of human OVCAR-4 cells assessed as cell growth at 100 uM incubated for 48 hrs by sulforhodamine B assay relative to control; details: read-out: Activity
TK-10 = test: Growth inhibition of human TK-10 cells assessed as cell growth at 0.01 uM incubated for 48 hrs by sulforhodamine B assay relative to control; details: read-out: Activity
CAKI-1 = test: Growth inhibition of human CAKI-1 cells assessed as cell growth at 0.01 uM incubated for 48 hrs by sulforhodamine B assay relative to control; details: read-out: Activity; outline: as §1
HOP-62 [16] = test: Growth inhibition of human HOP-62 cells assessed as cell growth at 1 uM incubated for 48 hrs by sulforhodamine B assay relative to control; details: read-out: Activity
ACHN = test: Growth inhibition of human ACHN cells assessed as cell growth at 1 uM incubated for 48 hrs by sulforhodamine B assay relative to control; details: read-out: Activity
MDA-MB-435 = test: Growth inhibition of human MDA-MB-435 cells assessed as cell growth at 0.01 uM incubated for 48 hrs by sulforhodamine B assay relative to control; details: read-out: Activity

## Cc1cc(C)c(NC(=O)c2sc3nc4c(cc3c2N)CN(Cc2ccccc2)CC4)c(C)c1
IGROV-1 [1]
  growth at 100 µM: 5%
SF-268 [2]
  GI50: 6.93 µM
  LC50 (concentration killing 50% of cells): > 100 µM
  TGI: 64.8 µM
HCT-116 [3]
  growth at 100 µM: -64%
SK-MEL-2 [4]
  growth at 100 µM: 6%
SN12C
  growth at 100 µM: 12%
SK-MEL-5 [5]
  growth at 100 µM: -49%
OVCAR-5 [6]
  growth at 100 µM: 14%
HCT-15
  growth at 100 µM: 4%
Hs-578T
  growth at 0.01 µM: 84%
SK-MEL-2 [7]
  growth at 1 µM: 96%
SK-MEL-5 [8]
  growth at 0.1 µM: 93%
SK-MEL-28
  growth at 1 µM: 70%
PC-3
  growth at 100 µM: 15%
HCT-116 [9]
  growth at 0.01 µM: 93%
HCT-116 [10]
  growth at 0.1 µM: 97%
SK-OV-3
  growth at 100 µM: 16%
Malme-3M
  growth at 0.1 µM: 102%
HCC 2998
  growth at 1 µM: 103%
LOX IMVI
  GI50: 5.01 µM
  LC50: 50.9 µM
  TGI: 18.1 µM
RXF 393
  growth at 100 µM: -15%
HOP-62 [11]
  growth at 0.01 µM: 83%
SK-MEL-5 [12]
  growth at 1 µM: 59%
IGROV-1 [13]
  GI50: 6.54 µM
  LC50: > 100 µM
  TGI: > 100 µM
SF-268 [14]
  growth at 0.1 µM: 100%
T47D
  growth at 100 µM: 1%
HOP-92
  growth at 0.1 µM: 70%
OVCAR-3
  growth at 0.01 µM: 104%
786-0
  growth at 0.1 µM: 92%
OVCAR-5 [15]
  growth at 1 µM: 97%
OVCAR-4
  growth at 100 µM: 28%
TK-10
  growth at 0.01 µM: 103%
CAKI-1
  growth at 0.01 µM: 88%
HOP-62 [16]
  growth at 1 µM: 81%
ACHN
  growth at 1 µM: 89%
MDA-MB-435
  growth at 0.01 µM: 92%

## COc1cccc(NC(=O)c2sc3nc4c(cc3c2N)CN(Cc2ccccc2)CC4)c1
IGROV-1 [1]
  growth at 100 µM: 4%
SF-268 [2]
  GI50: 3.66 µM
  LC50 (concentration killing 50% of cells): > 100 µM
  TGI: 207 µM
HCT-116 [3]
  growth at 100 µM: 2%
SK-MEL-2 [4]
  growth at 100 µM: -28%
SN12C
  growth at 100 µM: 16%
SK-MEL-5 [5]
  growth at 100 µM: -34%
OVCAR-5 [6]
  growth at 100 µM: 34%
HCT-15
  growth at 100 µM: 6%
Hs-578T
  growth at 0.01 µM: 88%
SK-MEL-2 [7]
  growth at 1 µM: 77%
SK-MEL-5 [8]
  growth at 0.1 µM: 90%
SK-MEL-28
  growth at 1 µM: 68%
PC-3
  growth at 100 µM: -2%
HCT-116 [9]
  growth at 0.01 µM: 91%
HCT-116 [10]
  growth at 0.1 µM: 96%
SK-OV-3
  growth at 100 µM: -66%
Malme-3M
  growth at 0.1 µM: 89%
HCC 2998
  growth at 1 µM: 86%
LOX IMVI
  GI50: 4.09 µM
  LC50: > 100 µM
  TGI: 43.5 µM
RXF 393
  growth at 100 µM: -49%
HOP-62 [11]
  growth at 0.01 µM: 80%
SK-MEL-5 [12]
  growth at 1 µM: 58%
IGROV-1 [13]
  GI50: 18.5 µM
  LC50: > 100 µM
  TGI: > 100 µM
SF-268 [14]
  growth at 0.1 µM: 100%
T47D
  growth at 100 µM: -19%
HOP-92
  growth at 0.1 µM: 80%
OVCAR-3
  growth at 0.01 µM: 107%
786-0
  growth at 0.1 µM: 93%
OVCAR-5 [15]
  growth at 1 µM: 95%
OVCAR-4
  growth at 100 µM: -32%
TK-10
  growth at 0.01 µM: 104%
CAKI-1
  growth at 0.01 µM: 87%
HOP-62 [16]
  growth at 1 µM: 74%
ACHN
  growth at 1 µM: 92%
MDA-MB-435
  growth at 0.01 µM: 93%

## Cc1cccc(NC(=O)c2sc3nc4c(cc3c2N)C(=O)CCC4)c1
IGROV-1 [1]
  growth at 100 µM: -4%
SF-268 [2]
  GI50: 1.54 µM
  LC50 (concentration killing 50% of cells): > 100 µM
  TGI: > 100 µM
HCT-116 [3]
  growth at 100 µM: 10%
SK-MEL-2 [4]
  growth at 100 µM: -74%
SN12C
  growth at 100 µM: -33%
SK-MEL-5 [5]
  growth at 100 µM: -30%
OVCAR-5 [6]
  growth at 100 µM: -20%
HCT-15
  growth at 100 µM: 5%
Hs-578T
  growth at 0.01 µM: 88%
SK-MEL-2 [7]
  growth at 1 µM: 17%
SK-MEL-5 [8]
  growth at 0.1 µM: 44%
SK-MEL-28
  growth at 1 µM: 47%
PC-3
  growth at 100 µM: -26%
HCT-116 [9]
  growth at 0.01 µM: 93%
HCT-116 [10]
  growth at 0.1 µM: 68%
SK-OV-3
  growth at 100 µM: -16%
Malme-3M
  growth at 0.1 µM: 64%
HCC 2998
  growth at 1 µM: 28%
LOX IMVI
  GI50: 0.0118 µM
  LC50: > 100 µM
  TGI: ≥ 100 µM
RXF 393
  growth at 100 µM: 5%
HOP-62 [11]
  growth at 0.01 µM: 88%
SK-MEL-5 [12]
  growth at 1 µM: 16%
IGROV-1 [13]
  GI50: 0.662 µM
  LC50: > 100 µM
  TGI: ≥ 100 µM
SF-268 [14]
  growth at 0.1 µM: 93%
T47D
  growth at 100 µM: -2%
HOP-92
  growth at 0.1 µM: 69%
OVCAR-3
  growth at 0.01 µM: 98%
786-0
  growth at 0.1 µM: 80%
OVCAR-5 [15]
  growth at 1 µM: 44%
OVCAR-4
  growth at 100 µM: -56%
TK-10
  growth at 0.01 µM: 91%
CAKI-1
  growth at 0.01 µM: 89%
HOP-62 [16]
  growth at 1 µM: 30%
ACHN
  growth at 1 µM: 49%
MDA-MB-435
  growth at 0.01 µM: 87%
